Source: PubChem BioAssay
Glyco luc inh = N-linked glycosylation inhibition; reporter increase, % at 12.5 µM; 360,000 tested, 0.23% active; D54 ERlucT glycosylation luciferase reporter, 24 h; percent of 100 nM tunicamycin response;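 active = mean luciferase reporter signal, scaled so untreated is 0 and the glycosylation-blocking control 100, at or above a set limit in every replicate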;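 note: luciferase carries N-glycosylation sites so blocking glycosylation raises the light; 0% = median of neutral control wells and 100% = median of 100 nM tunicamycin wells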
ALR H2O2 inh = human ALR oxidase inhibition via reduced H2O2. purified ALR, DTT oxidation, H2O2 HRP-luminol luminescence. inhibition, % (no concentration beside the values). AID 485317. P55789. 290,000 tested, 3.8% active;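 active = mean replicate inhibition above about 79%, with every replicate also reaching it, limit read from the data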
Target sequence (P55789 whole entry, looked up): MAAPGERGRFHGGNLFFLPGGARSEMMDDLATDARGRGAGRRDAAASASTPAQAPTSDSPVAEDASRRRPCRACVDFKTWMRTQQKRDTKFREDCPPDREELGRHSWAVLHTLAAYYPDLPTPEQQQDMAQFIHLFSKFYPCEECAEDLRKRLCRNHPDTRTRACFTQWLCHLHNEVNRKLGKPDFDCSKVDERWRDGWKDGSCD
T cell modulator = T cell immune modulation candidate; 2C CD8+ T cell-vesicle binding, flow cytometry; stronger effect = lower value; 330,000 tested, 0.068% active; response (vesicle binding), % at 7 µM;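 active = response, share of CD8 T cells binding vesicles, and their 90th percentile fluorescence all below set limits, cut at about 80% in these data, passing the limit was not always enough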;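 note: values below 100% mean blocked vesicle binding to the CD8+ T cells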
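Material: murine 2C transgenic CD8+ T lymphocytes / Also added: QL9-peptide-loaded Drosophila micro-vesicles bearing Ld, ICAM-1 and B7-1 / Schedule: binding step 1.5 h, 37 °C, antibody labelling 20 min, ice / Signal: flow cytometry, PE anti-B7-1 (FL2) versus Alexa647 anti-CD8 (FL8), PFA-fixed / Evaluation: percent CD8+ FL2 mean versus row control / Benchmarks: naked versus QL9-loaded vesicles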
An asterisk follows results filed as active; . = no result shown. Shown is part of a subset that was picked to be rich in hits.

SMILES | Glyco luc inh | ALR H2O2 inh | T cell modulator
Cc1cc(-c2ccccc2)nc2cc(C(=O)NCc3ccco3)nn12 | 3 | 93* | 53
CC1(C(=O)NS(=O)(=O)c2ccc(Cl)s2)CCN1C(=O)c1ccc(C2CCCCC2)cc1 (configuration not stated) | 1 | . | .
O=C(Nc1cccc(-c2nn[nH]n2)c1)c1csc2c1CCCC2 | 1 | 99* | 404
O=C(O)C1=CC[C@@H](c2ccc(Cl)cc2)N(S(=O)(=O)c2ccc(Cl)cc2)[C@H]1c1ccccc1 | 0 | -2 | 663
CCOc1ccc(N)c(SSc2cc(OCC)ccc2N)c1 | -3 | 7 | 155
N#Cc1ccc(/C=N/NC(=S)Nc2ccc(S(=O)(=O)N3CCOCC3)cc2)cc1 | -1 | 1 | 339
Cc1ccc(C(=O)Nc2ccc(SC(F)F)cc2)s1 | -5 | 10 | 286
CCCCCc1nnc(NC(=O)c2ccc(N3CCCC3=O)cc2)s1 | 0 | -17 | 206
CC(C)Cc1c(O)nc(SCC(=O)Nc2ccc3c(c2)CCC3)[nH]c1=O | -1 | 99* | 666
O=C(CNCc1ccccc1Cl)Nc1ccccc1N1CCCCC1 | -3 | 4 | 482
CC(C)c1ccc(CNCCCSc2ncccn2)cc1 | 0 | -5 | 482
O=c1cc(-c2ccc(O)c(O)c2)oc2c(C3O[C@H](CO)[C@@H](O)[C@H](O)[C@H]3O)c(O)cc(O)c12 (some centres not stated) | 2 | 99* | 403
CC(=O)c1sc(N/N=C\c2c(O)ccc3ccccc23)nc1C | -11 | -15 | 525
O=C(CCCn1cnc([N+](=O)[O-])n1)Nc1cccc2ccccc12 | 5 | -29 | 177
Cc1cccc(/C=C/C(=O)c2cc(Br)ccc(=O)c2O)c1 | 5 | 98* | 836
Cc1ccc(C)c(NC(=O)Cc2nc(CCl)cs2)c1 | 5 | -18 | 92
C1=C(c2ccccc2)CCN(c2nc3ccccc3n3cnnc23)C1 | 4 | 95* | 405
C[C@@H](C(=O)Nc1nccs1)N1C(=O)C2CC=CCC2C1=O (some centres not stated) | 0 | -5 | 329
C=CCn1c(NCc2ccco2)nc2ccccc21 | 2 | 17 | 340
Cc1cccc(C(=O)NC(=S)NNC(=O)Cc2ccccc2)c1 | 1 | . | 168
COCC(=O)N(c1ccccc1)C(C)C(=O)OC (configuration not stated) | -2 | . | 164
CC1CCN(CCCNC(=O)c2ccc3c(Cl)c4c(nc3c2)CCCC4)CC1 | -8 | 90* | 302
COc1ccc(C(=O)C(C)OC(=O)CN2C(=O)c3ccccc3C2=O)cc1 (configuration not stated) | -1 | 0 | 307
COc1cc(/C=N/NC(=O)c2cc3ccccc3[nH]2)ccc1O | 0 | 100* | 392
COC(=O)[C@H](CCSC)NC(=O)Nc1cccc(Br)c1 | 2 | -5 | 202
SMILES | Glyco luc inh | ALR H2O2 inh | T cell modulator
CCC(C)(C)NC(=O)C(c1cccc(OC)c1OC)N(C(=O)CCC(=O)Nc1cc(C)on1)c1ccc2c(c1)OCCO2 (configuration not stated) | 4 | . | 404
COCCNC(=O)/C(C#N)=C/c1ccc(OC(=O)c2cccs2)c(OC)c1 | 1 | . | .
CCOc1cc(/C=N/O)cc(Br)c1OCC | -5 | 3 | 394
CN(C(=O)CSc1nc(O)cc(=O)n1C1CCCC1)c1ccccc1 | 0 | 98* | 324
CC1(C)CC(=O)C(N=Nc2ccc(S(=O)(=O)N3CCOCC3)cc2)=C(O)C1 | 0 | 8 | 243
CC(=O)Nc1ccc(-c2nc3cc(Cl)ccc3o2)cc1 | -11 | 12 | 452
O=C(c1cc[n+]([O-])cc1)N1CCCC(N2CCN(c3cccc(C(F)(F)F)c3)CC2)C1 (configuration not stated) | -2 | -15 | 254
COC(=O)c1cc(NC(=O)CSc2nc(C)cc(=O)[nH]2)cc(C(=O)OC)c1 | -1 | 60 | 138
NC(=O)CC(NC(=O)Cc1ccc(Cl)cc1)c1ccc(NC2CC3CCC2C3)c([N+](=O)[O-])c1 (configuration not stated) | 37* | . | 206
CC(=O)Nc1ccc(NC(=O)CSc2nnc(-c3cccnc3)o2)cc1 | 1 | 98* | 240
COC(=O)c1cccc(NC(=O)CSc2nc3cccnc3n2C)c1 | -2 | 98* | 189
CCC(C)Nc1ccc(NC(C)CC)cc1 (configuration not stated) | -16 | 99* | 436
Oc1ccc(N2CCN(c3ncnc4sc5c(c34)CCC5)CC2)cc1 | -9 | 99* | 248
FC(F)(F)c1cnc(-c2cnc3c(-c4ccc(Cl)cc4)cnn3c2)c(Cl)c1 | 1 | -1 | 166
COc1cc(/C=N/NC(=O)C2CCN(CC(O)COCc3ccccc3)CC2)cc(OC)c1OC (configuration not stated) | 3 | -9 | 239
CSCc1ccc(C(=O)NC(C)c2cnn(-c3ccccn3)c2C)o1 (configuration not stated) | . | 90* | 0
COc1ccc(/C=N/Nc2nc(Nc3ccccc3)nc(N3CCCCC3)n2)cc1OC | -6 | 98* | 402
Cc1ccc2[nH]c(CNC(=O)c3ccc(F)cc3)cc2c1 | -2 | -10 | 257
Cc1cccc(N2CCN(C(=O)CCNS(=O)(=O)c3cccs3)CC2C)c1 (configuration not stated) | -1 | 93* | 677
CN(C)C(=O)CNC(=O)CN1C(=O)NC2(CCCc3sccc32)C1=O (configuration not stated) | 2 | -2 | 258
CCOc1ccc(NC(=O)OCCN2CCN(CCc3ccccc3)C(C)C2)cc1 (configuration not stated) | -2 | . | .
Cc1ccc(N/N=C(\C#N)C(N)=S)cc1C | -1 | . | 279
Cc1nn(Cc2ccccc2)c2c1C(c1ccncc1)C(C#N)=C(N)O2 (configuration not stated) | 1 | 46 | 497
CCN(CC)c1ccc(NC(=O)CNCc2ccccc2Cl)c(C)c1 | 1 | 99* | 173
CC1CCC2(CC1)NC(=O)N(Cc1cccc(C(F)(F)F)c1)C2=O (configuration not stated) | 4 | 5 | 355
SMILES | Glyco luc inh | ALR H2O2 inh | T cell modulator
Cc1ccc(Nc2ccc(C(=O)O)cc2N)cc1 | . | 99* | 57
CCOc1ccc(NC(=O)N(CCCN2CCOCC2)Cc2cccnc2)cc1 | 1 | -6 | 307
COc1ccc2c(c1)OC[C@H]1[C@H]2N2C(=O)c3cc(C)ccc3NC(=O)[C@@]2(C)[C@H]1c1ccccc1 | 39* | 0 | 316
CCn1c(CNc2ccccc2Cl)nnc1SCCN1CCCCC1 | -5 | -4 | 678
COC(=O)c1cnn(-c2ccccc2)c1/C=N/NC(=S)Nc1ccc(Cl)cc1 | 14 | -10 | 509
O=C(NC(NC(=S)Nc1c(Cl)cccc1Cl)C(Cl)(Cl)Cl)OCc1ccccc1 (configuration not stated) | 0 | . | 184
COc1ccc(N2CCN(S(=O)(=O)c3c(C)nc4sccn4c3=O)CC2)cc1 | -1 | 84* | 996
Cn1cc(S(=O)(=O)N2CCOCC2)cc1C(=O)NCc1ccc(Cl)cc1 | 0 | 7 | 0
O=C(CCCNC(=O)/C(=C/c1ccccc1F)NC(=O)c1ccccc1)OCc1ccccc1 | 4 | . | 279
CC1CCCN(C(=O)N2c3ccccc3Sc3ccccc32)C1 (configuration not stated) | -8 | 63 | 372
